Data on 96 compounds can be found in ChEMBL document CHEMBL4513216, “Probing the Open Global Health Chemical Diversity Library for Multistage-Active Starting Points for Next-Generation Antimalarials” (ACS Infect Dis, 2020).

Structures are written as SMILES.

The data set can be described thus: Toxicity liver stage against HepG2, at 10uM. It is filed as cell-based. The arrangement: test concentration 10 uM, cell line HepG2-A16-CD81EGFP. To be noted: human, HepG2-A16-CD81EGFP cells; read-out: INHIBITION
Summed up: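 Uninfected HepG2-A16-CD81EGFP cells, 3 × 10^3 per well, 1536-well, plated on prespotted compound at 10 μM final, parasite-free screening media added to match infected plates; puromycin 10 μM positive, DMSO 0.5% negative; run in parallel with 48 h PbLuc assay at 37 °C, 5% CO2; viability by CellTiter-Glo luminescence, normalized to controls.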
Consider `O=S(=O)(NC[C@H]1C[C@@H]2CCN1C[C@@H]2CN1CCCC1)c1ccc(Cl)cc1`, for which the cytotoxicity at 10 µM was -4.38%. Regarding `Cc1ccccc1-n1ncc2c(=O)n(CCN3CCCCC3)cnc21`, the cytotoxicity at 10 µM is -8.47%. Regarding `Cn1cccc1C(O)CNC(=O)c1ccc2nsnc2c1` (stereo unspecified), the cytotoxicity at 10 µM was found to be 4.4%. Under `O=S(=O)(NCC1CCN(c2cnccn2)CC1)c1ccc(F)c(Cl)c1` stands 11.6%.

Regarding `O=C1CCC2(CCN(S(=O)(=O)c3ccccc3)CC2)N1CC1CC1`, the cytotoxicity at 10 µM was 3.41%. On to `CCN(CC)[C@@H]1CN(S(=O)(=O)c2cn(C)cn2)[C@@H]2CCCO[C@H]12`, for which the cytotoxicity at 10 µM was -147%. To `Cc1ccc(N2CC3(CCN(S(=O)(=O)C4CC4)C3)C2)nn1` belongs 10.6%; to `O=C(NC1CC1)N1CCc2ccc(=O)n(CC3CC3)c2CC1`, -4.63%. Under `CN1CCCc2sc(C(=O)NC3CC3)nc21` stands -149%. As for `O=S(=O)(C1CC1)N1CCCC2(COCCN(c3nncs3)C2)C1` (stereo unspecified), the cytotoxicity at 10 µM worked out at 5.22%.

On to `Cc1noc(C2CCC3(CCN(C(=O)c4sccc4C)CC3)O2)n1` (stereo unspecified), for which the cytotoxicity at 10 µM came to 8.94%. Under `CCOC[C@H]1CC[C@H]2[C@H](CCN2C(=O)c2cnccn2)O1` stands 2.22%. Under `O=C1NC(c2ccccc2)=N[C@@]12CC[C@@H]1CN(Cc3nccs3)C[C@@H]12` stands 6.37%; under `Cn1cccc1C(=O)N1CC[C@H]2[C@H](CO[C@H]2CNS(C)(=O)=O)C1`, -2.94%; under `Cc1occc1C(=O)N1CCCC2(CCN(c3ccccc3)C2=O)C1` (stereo unspecified), -5.5%. To `Cc1nc(C)c2c(n1)CCN(Cc1ccco1)CC2` belongs -0.141%; to `Cc1nc(CN2CCO[C@H]3CN(C(=O)c4cccn4C)C[C@H]32)cs1`, -136%. `COc1ccc(C2OC(COc3ccccc3Br)=NN2C(C)=O)cc1` (stereo unspecified): the cytotoxicity at 10 µM amounted to 3.56%. Under `N#Cc1cc(C#N)c(SCC(=O)NCc2ccc(F)cc2)nc1N` stands 0.0723%.

As to `CC(C)Cc1noc(C2CCCN(C(=O)CCc3cnn(C)c3)C2)n1` (stereo unspecified), the cytotoxicity at 10 µM came out at 0.297%. As to `Cc1cccc(CNC(=O)CC2CCN(C(=O)C(C)C)CC2)n1`, the cytotoxicity at 10 µM is 7.45%. As for `COCCNc1nnc(-c2cnc(C)cn2)s1`, the cytotoxicity at 10 µM amounted to 4.22%. As to `COc1ccccc1C1Cn2ccnc2CN1Cc1c[nH]nc1C` (stereo unspecified), the cytotoxicity at 10 µM was -3.85%. Under `CN(C)c1cccc(C2CCCN2S(=O)(=O)c2cn(C)cn2)n1` (stereo unspecified) stands -28.7%; under `CC(=O)N1CCn2c(nnc2C2CCCCN2C(C)=O)C1` (stereo unspecified), -28.1%.

`CS(=O)(=O)N1CCCC1c1cccc(Cc2ccccc2F)n1` (stereo unspecified): the cytotoxicity at 10 µM was -13.2%. To `CC(=O)Nc1cc(C(C)(C)C)sc1C#N` belongs 10.3%; to `Cc1ccnc(NC(=O)c2cc(C)oc2C)c1`, -4.57%. Under `OC(CNCCc1nnc2ccccn12)c1ccc(F)c(F)c1` (stereo unspecified) stands 2.52%.

Take `CC(C1CC1)N(C)Cc1nnc(-c2ccc(Br)s2)o1` (stereo unspecified): the cytotoxicity at 10 µM was -11.2%.

As to `NC(=O)c1cnn2c1NCC(CNCC1(c3ccccc3)CCC1)C2` (stereo unspecified), the cytotoxicity at 10 µM was -7.73%. With `Cc1nn(C(C)(C)C)c(=O)n1CC(=O)NCC(F)(F)F`, the cytotoxicity at 10 µM is -1.32%. Under `COc1ncccc1CNC(=O)c1csc(Br)c1` stands -8.03%; under `CNS(=O)(=O)Cc1cccc(CNc2ccc(C#N)cn2)c1`, -11.2%; under `COC(=O)CCNC(=O)c1ccc(NC(=O)N(C)CC(C)C)cc1`, 9.13%.

As for `CC(C)C(=O)NCc1ccccc1NS(=O)(=O)c1ccccc1`, the cytotoxicity at 10 µM is 9.05%.

Consider `COCc1ccccc1C(=O)N1CCC(CNC(=O)OC(C)(C)C)C1` (stereo unspecified), for which the cytotoxicity at 10 µM was 10.1%. Under `O=C(CN1CCOC(c2ccccc2C(F)(F)F)C1)NC1CC1` (stereo unspecified) stands 3.02%; under `O=C(NCCNS(=O)(=O)c1ccc2c(c1)CCC2)c1ccccc1`, 9.36%; under `CCc1nnc2n1CCN(Cc1csc(-c3ncccn3)n1)C2`, -2.33%. Take `Cc1ccc(C)c(CC(=O)Nc2cnccc2SCCCO)c1`: the cytotoxicity at 10 µM was 21.2%. With `COC(=O)c1cnc(C(=O)N(c2ccc(OC)c(F)c2)C(C)C)cn1`, the cytotoxicity at 10 µM was -1.23%. Under `NS(=O)(=O)CCN1CCOC(c2ccc(Cl)cc2)C1` (stereo unspecified) stands -0.317%; under `CCCS(=O)(=O)CCN1CCOC(c2ccsc2)C1` (stereo unspecified), -2.69%. To `CCN(C(=O)c1ccccc1I)C1CC(=O)NC1=O` (stereo unspecified) belongs -3.86%; to `O=C(Nc1cc(-c2ccccc2)on1)N1CC[C@H](O)C1`, 4.98%; to `COC(=O)c1cccc(CNC(=O)c2cc(C(C)C)n(C)n2)c1`, -3.26%. For `CSc1sc(NC(=O)C2CCCN(C(N)=O)C2)nc1C` (stereo unspecified), the cytotoxicity at 10 µM is 6.08%. Under `CNC(=O)NC(=O)CCSCc1cc(Cl)cc2cccnc12` stands -8.06%. To `CC(=O)NC(C(=O)N(C)Cc1nnc2n1CCC2)C(C)C` (stereo unspecified) belongs -7.85%; to `Cc1ccccc1CS(=O)(=O)CC(=O)N(C)Cc1ccccc1F`, -0.969%; to `Cc1noc(C)c1CN(C)C(=O)NC(C)c1cccs1` (stereo unspecified), 1.41%. To `CC1CCC(NS(=O)(=O)CC(=O)Nc2ccccc2N2CCCC2)CC1` (stereo unspecified) belongs 3.75%; to `Cc1ncc(CNC(=O)NC2CCN(C3CCCC3)CC2)s1`, -9.01%.

Regarding `CC(C(N)=O)N(C)CCCc1cc(-c2ccc(F)cc2)n(C)n1` (stereo unspecified), the cytotoxicity at 10 µM was -4.87%. To `CN(CC(F)F)C(=O)c1cn(-c2ccc(Br)cc2)cn1` belongs 1.73%.

Turning to `Cc1ccc(Sc2nccn(C)c2=O)cc1`, the cytotoxicity at 10 µM stood at 4.8%. Under `CC(=O)Nc1cccc(OCCNC(=O)N(C)Cc2ccco2)c1` stands -9.29%.

For `Cc1cccc(NC(=O)c2sccc2C)n1`, the cytotoxicity at 10 µM is -1.45%. Under `CCOc1cccc(C(=O)N2CCC3(CC2)[C@H](O)C[C@@H]3OC)c1` stands 2.01%; under `Cc1n[nH]c(C)c1CCc1n[nH]c(=O)n1Cc1cccs1`, -146%; under `Cc1cc(C)c2c(N(C)CC3COCCO3)ncnc2n1` (stereo unspecified), -133%.

`Cc1ncsc1CCN(C)C(=O)CCc1nc2cccnc2n1C`: the cytotoxicity at 10 µM is -149%.

As to `CCOC(=O)N1CCC2(CCCN(C3CCOCC3)C2=O)C1` (stereo unspecified), the cytotoxicity at 10 µM was -133%. To `COc1nccc(N2CC[C@@H](N3CCC(O)CC3)[C@H](O)C2)c1C#N` belongs -152%; to `c1ccc(Cc2nc(C3CC3)nn2-c2ccc3c(c2)OCCO3)nc1`, 2.6%.

With `Cc1c(Cl)c(C(=O)N2CC(c3cccnc3)C2)nn1C`, the cytotoxicity at 10 µM is -5.23%. Under `Cc1nn(-c2ccccc2)c(C)c1-c1ccnc(N2CCCOCC2)n1` stands -11.3%; under `O=C1CCC2(CCN(CC[C@@H](O)c3ccccc3)CC2)CN1CC1CC1`, 4.51%. Under `O=C(O)[C@@H]1CN(C(=O)c2ccc3[nH]nnc3c2)C[C@H]1c1ccccc1` stands -130%; under `COCc1noc(CNc2nc(C3CCCC3)nc3c2CCNCC3)n1`, 0.0228%.

Consider `O[C@H]1[C@H](n2cc(CN3CCCC3)nn2)c2ccccc2C12CCNCC2`, for which the cytotoxicity at 10 µM is -3.76%.

For the compound `CC(C(=O)N1CCCC1)N1CCC(c2nccn2Cc2cscn2)CC1` (stereo unspecified), the cytotoxicity at 10 µM stood at 2.79%. With `Cc1cc(I)c2c(c1)C(=O)C(CN1CCCC1)(CN1CCCC1)CO2`, the cytotoxicity at 10 µM was -6.86%. On to `CC(NC(=O)NCc1ccoc1)c1ccc2c(c1)CC(=O)N2` (stereo unspecified), for which the cytotoxicity at 10 µM was -1.82%. For `O=C(CN1CCOC(CNc2cccnn2)C1)N1CCCCC1` (stereo unspecified), the cytotoxicity at 10 µM stood at 5.18%. In the case of `Cc1csc(N2CCCN(C(=O)Cn3cncn3)CC2)n1`, the cytotoxicity at 10 µM is -3.27%.

For the compound `Cc1ccccc1C1(C(=O)NCCN(C(C)C)C(C)C)CCOCC1`, the cytotoxicity at 10 µM was -6.51%. Under `Cn1cc(CC2CCN(C(=O)NCc3cccc(C(N)=O)c3)C2)cn1` (stereo unspecified) stands -4.25%; under `CCOCC(O)CN1CCN(C(=O)Cc2cccc(C)c2)CC1` (stereo unspecified), -7.1%; under `c1ccc(OCCNC2CCCN(Cc3noc(C4CC4)n3)C2)cc1` (stereo unspecified), -13.6%.

On to `CS(=O)(=O)c1cccc(C(N)c2ccc(Cl)cc2)c1` (stereo unspecified), for which the cytotoxicity at 10 µM was -16.1%. Under `COc1ccc(Cl)cc1CC(=O)N1CCN(CC(C)(C)O)CC1` stands -4.21%. Regarding `CCn1ccnc1CN1CCCC1Cn1cc(C)cn1` (stereo unspecified), the cytotoxicity at 10 µM is -14.3%. Under `CC(C)c1nc2c(n1C)CCN(CC(=O)Nc1cccnc1)C2` stands -9.52%; under `CCN(Cc1ccccc1)Cc1nc2c(cnn2C)c(=O)[nH]1`, 2.86%; under `CC(=O)NC1CCCN(C(=O)NCc2cccnc2)C1` (stereo unspecified), -10.5%.

For the compound `Cc1cccc(-c2noc(CN3CCc4nn(C)c(=O)cc4C3)n2)c1`, the cytotoxicity at 10 µM turned out to be 5.15%. Take `CN1CCCC(c2cncc(C(=O)NCc3ccccc3Cl)n2)C1` (stereo unspecified): the cytotoxicity at 10 µM is -2.82%. Under `CC(C)Nc1cccc(CC2CCN(C)C2)n1` (stereo unspecified) stands -27.6%; under `COCC1c2c(cnn2CC2CC2)CCN1Cc1ccc(C)o1` (stereo unspecified), -0.201%; under `CS(=O)(=O)N1CCC2(CC1)COC(COc1cccnc1)C2` (stereo unspecified), 7.61%. Under `CCN(C)c1ncnc2c1CCN(C(=O)c1ccccn1)CC2` stands -2.23%; under `CNC(=O)[C@H]1C[C@H]2OCC[C@H]2N(CCOc2ccc(Cl)cc2)C1`, -104%. For `O=C(NCC1CCOCC1)[C@@H]1CC[C@@H]2[C@@H](CCN2Cc2ccncc2)O1`, the cytotoxicity at 10 µM was determined as 4.85%. Under `COCCOC(=O)N1C[C@@H]2CC[C@H]1CN(C1Cc3ccccc3C1)C2` stands 1.06%.
